Published values gathered from unrelated publications.
Compare with care: the assays were run in different laboratories.
MTNR1A: Melatonin receptor type 1A (MTNR1A, Homo sapiens, UniProt P48039)
Glucagon receptor: Glucagon receptor (Mus musculus, UniProt Q61606)

Structure (SMILES)	target	test	EC50
COc1cccc(CN2CCOc3ccc(OC)cc32)c1	MTNR1A	cAMP, agonist, luciferase	6.11 nM
COc1ccc2[nH]cc(CCNC(C)=O)c2c1I	MTNR1A	cAMP, agonist, TR-FRET	229 nM
Clc1sccc1CNc1cccc(-c2nnc[nH]2)c1	MTNR1A	cAMP, agonist, luciferase	9300 nM
Cc1cccnc1C(=O)Nc1ccc(N2C(=O)c3cccc(Cl)c3C2=O)c(Cl)c1	Metabotropic glutamate receptor 1 (Grm1, Rattus norvegicus, UniProt P23385)	calcium signal, positive allosteric modulator	367 nM
CC[C@H](C)[C@H](NC(=O)[C@H](CO)NC(=O)[C@H](Cc1ccc(O)cc1)NC(=O)[C@H](CC(=O)O)NC(=O)[C@H](CO)NC(=O)[C@@H](NC(=O)[C@H](Cc1ccccc1)NC(=O)[C@@H](NC(=O)CNC(=O)[C@H](CCC(=O)O)NC(=O)[C@H](C)NC(=O)[C@@H](N)Cc1ccc(O)cc1)[C@@H](C)O)[C@@H](C)CC)C(=O)N[C@@H](C)C(=O)N[C@@H](CCSC)C(=O)N[C@@H](CC(=O)O)C(=O)N[C@@H](CCCCN)C(=O)N[C@H](C(=O)N[C@@H](CCCNC(=N)N)C(=O)N[C@@H](CCC(N)=O)C(=O)N[C@@H](CCC(N)=O)C(=O)N[C@@H](CC(=O)O)C(=O)N[C@@H](Cc1ccccc1)C(=O)N[C@H](C(=O)N[C@@H](CC(N)=O)C(=O)N[C@@H](Cc1c[nH]c2ccccc12)C(=O)N[C@@H](CC(C)C)C(=O)N[C@@H](CC(C)C)C(=O)N[C@@H](C)C(=O)N[C@@H](CCC(N)=O)C(=O)N[C@@H](CCCNC(=N)N)C(=O)NCC(=O)N[C@@H](CCCCN)C(=O)N[C@@H](CCCCN)C(=O)N[C@@H](CO)C(=O)N[C@@H](CC(=O)O)C(=O)N[C@@H](Cc1c[nH]c2ccccc12)C(=O)N[C@@H](CCCCN)C(=O)N[C@@H](Cc1c[nH]cn1)C(=O)N[C@@H](CC(N)=O)C(=O)N[C@H](C(=O)N[C@H](C(=O)N[C@@H](CCC(N)=O)C(=O)O)[C@@H](C)O)[C@@H](C)CC)C(C)C)[C@@H](C)CC	Glucagon receptor	reporter gene, agonist, luciferase	> 1000 nM
C#CCOCCOCCOCCOc1ccc2c3c1C1CCCC1N3CCNC2 (racemic)	5-hydroxytryptamine receptor 2C (HTR2C, Homo sapiens, UniProt P28335)	calcium signal, agonist, fluorescence	647 nM
CC[C@H](C)[C@H](NC(=O)[C@H](Cc1ccccc1)NC(=O)[C@H](CCC(=O)O)NC(=O)[C@H](CCCCN)NC(=O)[C@H](C)NC(=O)[C@H](C)NC(=O)[C@H](CCC(N)=O)NC(=O)CNC(=O)[C@H](CCC(=O)O)NC(=O)[C@H](CC(C)C)NC(=O)[C@H](Cc1ccc(O)cc1)NC(=O)[C@H](CO)NC(=O)[C@H](CO)NC(=O)[C@@H](NC(=O)[C@H](CC(=O)O)NC(=O)[C@H](CO)NC(=O)[C@@H](NC(=O)[C@H](Cc1ccccc1)NC(=O)[C@@H](NC(=O)CNC(=O)[C@H](CCC(=O)O)NC(=O)[C@H](C)NC(=O)[C@@H](N)Cc1c[nH]cn1)[C@@H](C)O)[C@@H](C)O)C(C)C)C(=O)N[C@@H](C)C(=O)N[C@@H](Cc1c[nH]c2ccccc12)C(=O)N[C@@H](CC(C)C)C(=O)N[C@H](C(=O)N[C@@H](CCCCN)C(=O)NCC(=O)N[C@@H](CCCN=C(N)N)C(=O)NCC(=O)O)C(C)C	Glucagon receptor	reporter gene, agonist, luciferase	> 1000 nM
COc1ccc(CSc2nnc(C3CC3)[nH]2)cc1	MTNR1A	cAMP, agonist, luciferase	2.96 nM
COCC(CNC(C)=O)c1cccc2ccc(OC)cc12 (stereo not drawn)	MTNR1A	cAMP, agonist, TR-FRET	21.4 nM
